Bioassay records (PubChem)
FXIa inh 1536: blocks human coagulation factor XIa protease activity. P03951. AID 798. inhibition, % at 5 µM. hit rate 0.14% among 220,000. purified FXIa, Boc-Glu-Ala-Arg-AMC fluorogenic substrate;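 active = inhibition of at least 40%; inactive = inhibition below 40%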;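 also: fluorescence of freed AMC excited at 355 nm; 0% = enzyme without compound and 100% = no enzyme blank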
Furin inhibitor: human furin inhibition. P09958. purified furin, fluorogenic substrate cleavage. hit rate 0.061% among 220,000. inhibition, % at 20 µM or 30 µM; in the data active = inhibition above about 25%
KLK5 inh: inhibitors of human kallikrein 5 | AID 873 | recombinant hK5, fluorogenic AMC substrate cleavage | inhibition, % at 5 µM | hit rate 0.59% among 210,000 | Q9Y337;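 active = inhibition of 40% or more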;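 also: 0% = enzyme controls without compound and 100% = no-enzyme blanks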
m-calpain inh: calpain II (pig) inhibition; AID 1236; hit rate 0.37% among 220,000; purified calpain II, fluorogenic peptide substrate, 30 min; inhibition, % at 16 µM;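 active = inhibition above about 50%, limit read from the data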
FXIIa inh 1536: inhibitors of human coagulation factor XIIa. P00748. purified FXIIa, Boc-QGR-AMC fluorogenic substrate, 2 h. inhibition, % at 5 µM. hit rate 0.3% among 220,000; in the data active = inhibition above about 40%;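 also: 0% = enzyme with no compound and 100% = blank without enzyme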
Target sequence (P00748 20-372 limits assumed): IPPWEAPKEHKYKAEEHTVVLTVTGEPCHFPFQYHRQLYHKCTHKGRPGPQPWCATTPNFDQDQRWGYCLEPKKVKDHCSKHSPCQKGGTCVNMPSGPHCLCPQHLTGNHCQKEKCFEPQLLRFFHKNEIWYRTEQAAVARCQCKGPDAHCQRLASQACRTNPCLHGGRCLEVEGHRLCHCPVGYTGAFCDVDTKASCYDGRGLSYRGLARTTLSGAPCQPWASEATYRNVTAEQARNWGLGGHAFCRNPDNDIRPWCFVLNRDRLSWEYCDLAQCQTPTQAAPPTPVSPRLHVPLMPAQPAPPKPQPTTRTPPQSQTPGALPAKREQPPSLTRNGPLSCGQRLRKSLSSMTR
Target sequence (P00748 373-615 limits assumed): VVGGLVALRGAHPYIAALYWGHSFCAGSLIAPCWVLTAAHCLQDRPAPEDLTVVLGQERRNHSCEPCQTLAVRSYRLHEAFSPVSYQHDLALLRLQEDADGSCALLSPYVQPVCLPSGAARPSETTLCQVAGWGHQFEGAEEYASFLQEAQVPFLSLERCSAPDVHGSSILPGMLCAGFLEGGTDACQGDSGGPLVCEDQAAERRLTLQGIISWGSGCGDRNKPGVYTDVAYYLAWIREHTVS
Thrombin inh: thrombin (human) inhibition. P00734. alpha-thrombin, Boc-VPR-AMC fluorogenic substrate cleavage. inhibition, % at 5 µM. hit rate 0.26% among 220,000;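 active = inhibition at or above 40%; inactive = inhibition below 40%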;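 also: 0% = enzyme with no compound and 100% = wells without enzyme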
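Material: human alpha-thrombin protein; Also added: Boc-VPR-AMC substrate, 15 µM final; Timing: enzyme reaction carried out at room temperature; Signal: fluorescence, ex 355 nm, em 460 nm; Measure: % inhibition of thrombin; Controls: enzyme without compound as high, wells lacking enzyme as low.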
* hit, by the source's call; . = no result given. Only some compounds are listed: those with a hit (about 1.4% of all), similar ones and a draw of the others.

SMILES	FXIa inh 1536	Furin inhibitor	KLK5 inh	m-calpain inh	FXIIa inh 1536	Thrombin inh
COc1ccc(Oc2ccccc2/C=N/O)cc1	1	-13	117*	18	0	-1
Cc1ccc2[nH]c(=O)c(N3CCOCC3)c(-c3ccccc3)c2c1	12	-11	47*	-47	2	16
COc1cccc(-c2nnc3sc(-c4ccccc4)nn23)c1	19	-13	-7	10	20	4
COC(=O)Cc1c(C)nc2nc(-c3ccc(Cl)cc3)[nH]n2c1=O	-7	-21	-3	12	4	-5
O=C1c2ccccc2C(=O)C12OC(c1ccccc1)C1(C(=O)c3ccccc3C1=O)C2c1cccc([N+](=O)[O-])c1 (centres undefined)	9	-17	-2	-60	21	6
Cc1cc(C)n(-c2ccc(Cl)c(Cl)c2)n1	-2	-34	-1	-14	8	-6
Cc1ccc(CCNC(=O)C2CCC(=O)N2Cc2cccnc2)cc1 (centres undefined)	6	-8	47*	7	16	6
O=C(c1ccc(Oc2ccccc2)cc1)c1nc2c(n1O)CCCC2	-8	-8	0	75*	-5	-7
CCc1ccc(C(=O)COC(=O)c2cccc(N3C(=O)c4c(C)nc5ccccc5c4C3=O)c2)cc1	0	-12	51*	-18	17	9
CC(C)(C)SCCNS(=O)(=O)c1ccccc1	13	-18	43*	12	50*	22
O=C(COC(=O)c1cccc2ccccc12)NCC1CCCO1 (centres undefined)	-2	-22	4	-15	6	-3
COc1cccc(CNc2nc3ccc(C)cc3n3cnnc23)c1	3	-24	5	-63	11	0
COc1ccc(N2C(=O)C(Cl)=C(N3CCCC3)C2=O)cc1	7	1	-23	-6	13	2
O=C(CCc1ccccc1)NCCc1nc2ccccc2[nH]1	-3	-27	2	-38	3	-12
COc1cccc(-n2c(SCC(=O)OC(C)C)nnc2-c2cccnc2)c1	-10	-10	-10	52*	-6	-6
COc1cccc(C(=O)NC(=S)Nn2cnnc2)c1OC	-1	-23	0	4	6	2
CN(C)S(=O)(=O)N(CC(=O)Nc1ccccc1)c1ccccc1	4	-11	-5	-23	14	2
Cc1ccc(C(OC(=O)c2ccco2)C(=O)NC2CCCCC2)cc1 (centres undefined)	3	3	-14	-14	13	0
Cc1ccc(C)c(NC(=S)NCCc2c[nH]c3ccccc23)c1	-8	-3	42*	15	15	10
CCOC(=O)C(C(=O)NCC1CCCO1)C1CCCCC1 (centres undefined)	3	28*	-6	-12	11	-1
Cc1cc(C)n(-c2nnc(NCc3ccc(Cl)cc3)nn2)n1	2	-21	6	41	6	4
CN(C)c1cccc(C(=O)OCC(=O)Nc2ccccc2Cl)c1	-1	-25	-1	56*	10	-6
COC(=O)c1ccc(C(=O)OC)c(NC(=O)COC(=O)C2CCCCC2)c1	1	-5	-8	31	9	0
O=C(Nc1nnc(-c2ccccc2SCc2ccccc2F)s1)Nc1ccccc1F	19	-12	-10	51*	32	2
O=C(c1cnn(C(=O)c2ccc(O)cc2)c1)c1ccccc1O	2	-6	42*	-27	18	12
SMILES	FXIa inh 1536	Furin inhibitor	KLK5 inh	m-calpain inh	FXIIa inh 1536	Thrombin inh
Cc1cc(-c2ccco2)n(CC(=O)NCc2ccccc2)n1	10	-37	-3	-2	7	2
CC(=O)NC(c1ccc(F)cc1)c1cccnc1 (centres undefined)	6	-5	49*	24	12	10
O=C(C1CC1)N1CCc2cc(Br)cc(S(=O)(=O)N3CCN(c4ccccn4)CC3)c21	-8	-15	-6	45	3	-6
CC(C)N1CC(O)=C(c2nc3ccccc3[nH]2)C1=N	17	-18	-23	23	12	0
N#C/C(=N\O)c1nc2ccccc2s1	30	5	43*	19	26	35
COc1ccc(C2c3cc(OC)c(OC)cc3CCN2S(C)(=O)=O)cc1OC (centres undefined)	25	-7	11	5	46*	29
CC(C)CCN(C)C1CCN(S(=O)(=O)c2cccc(C(F)(F)F)c2)CC1	4	-25	53*	29	-9	26
Cc1ccc(C)c(S(=O)(=O)NCCCN2CCOCC2)c1	31	-7	33	14	24	42*
CN1CCN(C(CNS(=O)(=O)c2ccc(Cl)cc2)c2cccnc2)CC1 (centres undefined)	2	-22	42*	13	12	16
CCc1ccc(NCCC(=O)c2ccc(Cl)cc2)cc1	3	-8	-10	-4	17	1
O=C1NC2(CCCCC2)NN1c1ccccc1	-13	-6	-17	15	0	48*
COc1cccc(NC(C)(C)c2nnnn2-c2c(C)cccc2C)c1	44*	-5	29	24	66*	1
Cc1ccc(NC(=O)c2ccc3ccccc3n2)cc1S(=O)(=O)N1CCOCC1	28	-16	15	17	24	48*
Cn1c(/C(C#N)=C/C2CC=CCC2)nc2ccccc21 (centres undefined)	3	-24	47*	11	6	7
COCCn1c(N)c(N(Cc2ccccc2)C(=O)c2ccc3ccccc3c2)c(=O)[nH]c1=O	2	-13	6	-13	10	-4
CCC(C)[C@H](NC(=O)Nc1ccc(C(C)=O)cc1)C(=O)OC (some centres undefined)	24	-5	2	25	44*	1
O=C(/C=C/c1cccc(Br)c1)Nc1nn[nH]n1	13	-26	5	5	13	5
C=CCNC(=S)N/N=C/c1ccc(C)c([N+](=O)[O-])c1	41*	-11	62*	52*	106*	24
O=C(COC(=O)c1ccc(Br)o1)Nc1ccc(S(=O)(=O)N2CCCC2)cc1	7	-11	0	-16	3	-2
CCOc1ccc2nc(SCC(=O)NC(=O)NCc3ccco3)[nH]c2c1	1	11	-8	-115	8	-2
CC(O)C(=O)N/N=C/c1cccc2ccccc12 (centres undefined)	6	-1	41*	25	13	48*
CC(CCc1ccccc1)NC(=O)CSc1cccc[n+]1[O-] (centres undefined)	-1	-30	-3	53*	8	-5
O=C(COC(=O)c1ccccc1Br)NCCc1ccc(F)cc1	-3	-1	-3	29	1	-7
CCc1ccc(NC(=O)C(C)Oc2nnc(-c3cccs3)c(-c3cccs3)n2)cc1 (centres undefined)	4	-25	-1	-29	10	-6
